Screening data deposited in PubChem BioAssay by several laboratories.
H9c2 TAG inh – reduces triacylglycerol accumulation in H9c2 cells; 230,000 tested, 0.66% active; Nile Red lipid (TAG) fluorescence; cells loaded with 200 µM oleic acid; inhibition, % at 12.5 µM; AID 651582;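 active = pattern-corrected inhibition of lipid staining of at least 50% with the nuclear-stain viability signal not falling by more than 50%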;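 note: 0% = DMSO wells and 100% = triacsin C control wells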
Efflux pump mplx – inhibitors of Candida antifungal efflux pumps expressed in yeast; S. cerevisiae Candida pump triplex, Nile Red efflux; AID 485275; 330,000 tested, 0.44% active; inhibition, % at 10 µM;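 active = plate passing quality check with inhibition over a set limit, or well fluorescence over plate mean plus 4 SD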;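 note: Nile Red retained in pooled yeast measured as flow cytometry median fluorescence; 0% = buffer negative control and 100% = Enniatin B positive control; higher means more Nile Red kept so more efflux inhibition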
SMARCA2 act – increases SMARCA2 function in MMTV reporter cells; MG213 cells, MMTV-luciferase reporter, dexamethasone, overnight; activation, % at 9.1 µM; 370,000 tested, 1% active; AID 652017; in the data active = activation above about 7.8%;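 note: 0% = vehicle wells and 100% = reference activator wells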
TbMetRS inhib – Trypanosoma brucei MetRS inhibition; 360,000 tested, 0.4% active; purified T. brucei MetRS, ATP depletion, Kinase-Glo luminescence; inhibition, % at 11.9 µM; AID 624268;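 active = inhibition above a per-plate cutoff of the control wells' mean inhibition plus 3 SD, cut at about 5.5% in these data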;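 note: 0% = DMSO wells median and 100% = median of wells with control inhibitor compound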
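technique = Kinase-Glo luminescence, ATP depletion format | system = purified MetRS (methionyl-tRNA synthetase) enzyme from Trypanosoma brucei | timing = 15 min preincubation, 2 h reaction, all 25 °C | evaluation = percent inhibition versus plate control medians | dosing = single dose, 11.9 µM final nominal, 0.9% final DMSO | also added = substrates ATP, L-methionine and bulk Escherichia coli tRNA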
AHR activator – activates the human aryl hydrocarbon receptor; P35869; AHR-responsive luciferase reporter cells, luminescence; activation, % at 5 µM; 320,000 tested, 2.5% active; AID 2796; in the data active = activation above about 47%;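 note: 0% = vehicle wells and 100% = reference agonist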
Tb MetRS conf – confirmation of Trypanosoma brucei MetRS inhibitors | shares compounds with TbMetRS inhib | T. brucei MetRS enzyme, luminescence (ATP depletion) | inhibition, % at 11.9 µM | 1,400 tested, 93% active | AID 624412; in the data active = inhibition above about 7%
Jurkat tox – Jurkat T cell cytotoxicity for MetRS hits. shares compounds with TbMetRS inhib. Jurkat cells viability, ATP luminescence. inhibition, % at 8.3 µM. 1,400 tested, 12% active. AID 624413; in the data active = inhibition above about 15%;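 note: 0% = vehicle and 100% = reference inhibitor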
TbMetRS FP orth – T. brucei MetRS inhibition, orthogonal assay; shares compounds with TbMetRS inhib; purified T. brucei MetRS, fluorescence polarization; inhibition, % at 11.9 µM; 1,400 tested, 44% active; AID 651607; in the data active = inhibition above about 17%;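 note: 0% = vehicle wells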
H9c2 TAG conf – triacylglycerol accumulation inhibition, confirmation. H9c2 lipid accumulation, Nile Red fluorescence; cells loaded with 200 µM oleic acid. 990 tested, 71% active. inhibition, % at 12.5 µM. shares compounds with H9c2 TAG inh;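 active = mean inhibition across replicates of 40% or more; inactive = mean inhibition below 40%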;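 note: plate controls were DMSO only wells for no effect and Triacsin C treated wells for full effect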
SMARCA2 act conf – confirmation of SMARCA2 (BRM) function activators; shares compounds with SMARCA2 act; MG213 cells, MMTV-luciferase with dexamethasone, luminescence, overnight; MG213 cells expressing E1A, Rb sequestered; DMSO wells 0%, reference activator 100%; activation, % at 9.1 µM; 3,500 tested, 30% active; AID 652260;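 active = activation above its plate's cutoff, the mean activation of tested wells plus 3 SD, cut at about 7.9% in these data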
GAL4-VP16 Luc – GAL4-VP16 reporter activation counter-screen; shares compounds with SMARCA2 act; HEK293 GAL4-VP16 pG5luc reporter, luciferase luminescence; scaled: DMSO wells 0%, SAHA wells 100%; activation, % at 9.1 µM; 3,500 tested, 41% active; AID 686939;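 active = activation above the solvent-only control well mean plus 3 SD, averaged across control plates, cut at about 5.2% in these data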
* hit, by the source's call. Most compounds without a hit are left out; they make up all but 4.1% or so of the library.

CCOC(=O)CNC(=O)N1Cc2cc(Br)ccc2-n2nncc2C1 was read as SMARCA2 act 5.
Screening N#Cc1cc2c(nc1SCC(=O)Nc1ccc(Cl)cc1)C1CCN2CC1 returned Efflux pump mplx 0, SMARCA2 act 2, TbMetRS inhib 9.2*, AHR activator 7, Tb MetRS conf 15*, Jurkat tox 20* and TbMetRS FP orth 9.
For CN1CC[C@@H]2CN[C@H](c3ccccc3Br)C[C@@H]21 the results were SMARCA2 act 0.
`CN1CCN(c2ccc([N+](=O)[O-])c(NCC3CCCO3)c2)CC1` (stereo unspecified) gave Efflux pump mplx 0, SMARCA2 act -2, TbMetRS inhib 0 and AHR activator 12.
Screening O=C1CN=C(c2ccc(F)cc2)c2oc3ccccc3c2N1 returned H9c2 TAG inh -21, Efflux pump mplx 0, SMARCA2 act -2, TbMetRS inhib 0 and AHR activator 3.
`CN1C2(C)c3ccccc3C1(c1ccccc1)c1ccccc12` gave SMARCA2 act 6.
`COC(=O)C1=C(c2cc3ccccc3s2)C[C@@H]2CC[C@H]1N2C(=O)N1CCOCC1` gave H9c2 TAG inh 52*, Efflux pump mplx 0, SMARCA2 act -1, TbMetRS inhib 0, AHR activator 1 and H9c2 TAG conf 45*.
`O=C1NC(=O)C(=Cc2ccc(N3CCN(C(=O)c4ccccc4)CC3)c([N+](=O)[O-])c2)C(=O)N1` gave Efflux pump mplx 0, SMARCA2 act -4, TbMetRS inhib 13*, AHR activator 0, Tb MetRS conf 18*, Jurkat tox 1 and TbMetRS FP orth 5.
Screening O=P(O)(O)CN1CCNCCN(CP(=O)(O)O)CCNCC1 returned H9c2 TAG inh 57*, SMARCA2 act 7, TbMetRS inhib 0 and H9c2 TAG conf 63*.
CCOC(=O)C(NC(=O)CC)(Nc1ccc(C(O)(C(=O)OCC)C(F)(F)F)cc1C)C(F)(F)F (stereo unspecified) was read as H9c2 TAG inh 55*, Efflux pump mplx 0, SMARCA2 act -3, TbMetRS inhib -1, AHR activator 7 and H9c2 TAG conf 23.
`O=C(NCCN1CCC2(CC1)C(=O)NCN2c1ccccc1)c1ccc(F)cc1F` gave SMARCA2 act -4.
CN1OC[C@@H]2CN3C4(C[C@@H]21)c1ccccc1C3(c1ccccc1)c1ccccc14 was read as SMARCA2 act -2.
For COC(=O)C1=C(c2ccccc2OCc2ccccc2)C[C@@H]2CC[C@H]1N2C(=O)NCc1ccc(OC)c(OC)c1 the results were H9c2 TAG inh 56*, Efflux pump mplx 0, SMARCA2 act -1, TbMetRS inhib 0, AHR activator 0 and H9c2 TAG conf 28.
For CCOc1ccc(-n2c(-c3cccs3)nc3ccccc3c2=O)cc1 the results were H9c2 TAG inh -37, Efflux pump mplx 1, SMARCA2 act 5, TbMetRS inhib -1 and AHR activator -2.
`CC1CCN(CC(=O)c2ccc3c(c2)OCCO3)CC1` gave H9c2 TAG inh -12, Efflux pump mplx 0, SMARCA2 act 8.0*, TbMetRS inhib 0, AHR activator 14, SMARCA2 act conf 7 and GAL4-VP16 Luc 9.6*.
For CCCCn1c(N)c(C(=O)NCc2cccs2)c2nc3ccccc3nc21 the results were H9c2 TAG inh 67*, Efflux pump mplx 0, SMARCA2 act -4, TbMetRS inhib 1, AHR activator 39 and H9c2 TAG conf 1.
